Data set [1] has as its target T1, Muscarinic acetylcholine receptor M1 (Rattus norvegicus) (UniProt P08482).
T1 sequence (whole entry): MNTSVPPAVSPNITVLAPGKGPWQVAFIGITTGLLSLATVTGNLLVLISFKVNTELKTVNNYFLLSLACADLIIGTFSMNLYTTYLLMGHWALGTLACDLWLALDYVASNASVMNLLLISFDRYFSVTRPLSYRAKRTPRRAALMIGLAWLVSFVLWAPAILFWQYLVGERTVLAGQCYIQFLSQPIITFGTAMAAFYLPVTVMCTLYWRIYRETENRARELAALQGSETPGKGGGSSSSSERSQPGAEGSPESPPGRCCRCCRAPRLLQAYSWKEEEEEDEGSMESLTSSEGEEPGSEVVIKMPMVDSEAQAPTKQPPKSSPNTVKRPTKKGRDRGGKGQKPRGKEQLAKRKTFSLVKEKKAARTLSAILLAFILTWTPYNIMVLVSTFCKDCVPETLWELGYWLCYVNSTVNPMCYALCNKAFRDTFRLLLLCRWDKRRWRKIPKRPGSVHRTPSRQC
Briefly: Positive allosteric modulation of recombinant rat muscarinic acetylcholine receptor M1 expressed in CHOK1 cells assessed as increase in carbachol-induced intracellular calcium flux at 10 uM preincubated for 5 mins followed by carbachol addition by Fluo4-AM dye based FLIPR assay relative to carbachol. To be noted: CHO-K1. It is filed as functional, cell-based. Put shortly:
(§1)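 CHO-K1 cells stably expressing human or rat M1–M5; M2 and M4 lines also co-express human Gα16. Cells loaded with 3.1 μM Fluo-4 AM in HBSS/20 mM HEPES pH 7.5/BSA/2.5 mM probenecid for ~2 h at room temperature. Test substance at 10 μM final, then carbachol (0.0024 nM–100 μM) ~5 min later; Ca2+ read by FLIPR Tetra. Fold shift = carbachol EC50 without / with test substance, from logistic fits.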
A general note: Calcium assays in cells follow changes in intracellular calcium, usually with a dye or a luminescent sensor.

The target of data set [2] is T2, Muscarinic acetylcholine receptor M2 (Homo sapiens) (UniProt P08172).
T2 sequence (whole entry): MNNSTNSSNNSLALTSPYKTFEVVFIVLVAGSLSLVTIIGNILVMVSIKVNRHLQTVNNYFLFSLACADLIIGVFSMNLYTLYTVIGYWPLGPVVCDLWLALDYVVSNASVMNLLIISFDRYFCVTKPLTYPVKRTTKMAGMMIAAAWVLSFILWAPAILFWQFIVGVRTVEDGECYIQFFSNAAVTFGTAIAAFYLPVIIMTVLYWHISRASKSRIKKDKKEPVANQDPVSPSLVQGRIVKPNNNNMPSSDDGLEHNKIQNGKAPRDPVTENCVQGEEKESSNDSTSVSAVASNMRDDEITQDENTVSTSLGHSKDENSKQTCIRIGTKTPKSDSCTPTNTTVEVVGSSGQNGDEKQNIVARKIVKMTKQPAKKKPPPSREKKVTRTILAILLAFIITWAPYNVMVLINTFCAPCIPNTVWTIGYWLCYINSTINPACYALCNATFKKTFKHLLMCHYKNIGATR
Briefly: Positive allosteric modulation of recombinant human muscarinic acetylcholine receptor M2 expressed in CHOK1 cells coexpressing G-alpha16 assessed as increase in carbachol-induced intracellular calcium flux at 10 uM preincubated for 5 mins followed by carbachol addition by Fluo4-AM based FLIPR assay relative to carbachol. It counts as functional, cell-based. The settings on record: CHO-K1. Put shortly: as §1

In data set [3] the target is T3, Thrombopoietin receptor (Homo sapiens, UniProt P40238).
T3 sequence (P40238 whole entry): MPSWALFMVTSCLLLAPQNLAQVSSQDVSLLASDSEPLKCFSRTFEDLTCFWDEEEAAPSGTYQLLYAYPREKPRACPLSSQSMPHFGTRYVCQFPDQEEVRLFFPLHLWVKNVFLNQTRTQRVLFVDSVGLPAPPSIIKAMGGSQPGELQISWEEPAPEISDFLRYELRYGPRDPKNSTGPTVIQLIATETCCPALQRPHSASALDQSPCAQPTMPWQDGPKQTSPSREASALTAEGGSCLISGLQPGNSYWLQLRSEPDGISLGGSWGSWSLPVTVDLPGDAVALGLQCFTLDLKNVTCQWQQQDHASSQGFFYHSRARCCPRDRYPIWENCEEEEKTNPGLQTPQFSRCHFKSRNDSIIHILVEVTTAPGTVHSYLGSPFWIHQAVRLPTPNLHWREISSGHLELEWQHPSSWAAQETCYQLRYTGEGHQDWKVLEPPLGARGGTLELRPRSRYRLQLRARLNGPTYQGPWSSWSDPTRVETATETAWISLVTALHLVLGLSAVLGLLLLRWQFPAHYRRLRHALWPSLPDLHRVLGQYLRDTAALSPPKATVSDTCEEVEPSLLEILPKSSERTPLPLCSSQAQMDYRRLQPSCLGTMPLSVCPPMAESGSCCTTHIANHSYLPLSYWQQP
Kind of data set: Agonist activity at recombinant human c-Mpl receptor transfected in BA/F3 cells assessed as increase in cell proliferation by cell counting analysis. It counts as cell-based. The settings on record: baf3. Put shortly:
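Ba/F3 cells stably transfected with human c-Mpl by electroporation with blasticidin selection. 1×10^4 cells/well in RPMI-1640 with 10% FBS, with test substance (100 nM to 10 μM final), overnight at 37°C in 5% CO2. Cell Counting Kit added for about 5 h, then A450 read. Scale: untreated wells 0%, reference c-Mpl agonist at 1 μM 100%. EC30 from logistic regression.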

The target in data set [4] is Muscarinic acetylcholine receptor M3 (Rattus norvegicus) (UniProt P08483). Kind of data set: Positive allosteric modulation of muscarinic acetylcholine receptor M3 in Sprague-Dawley rat urinary bladder assessed as increase in 8 Hz electrical field stimulation-induced bladder contraction. Put shortly:
(§2)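 Female Sprague-Dawley rats, 9–10 weeks old. Longitudinal bladder strips (~10×2 mm) in Krebs at 37°C, gassed with 95% O2/5% CO2. EFS at 8 Hz, 10 s trains, 0.3 ms pulses, voltage set to give about half-maximal response. Drug added cumulatively at 1, 3 and 10 μM, 10 stimulations per concentration. Contraction = peak minus basal tone, averaged over the last 3 contractions and compared with pre-drug value (n=7).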

Data set [5] in a line: AUCinfinity in Crl:CD(SD) rat at 1 mg/kg, po measured up to 24 hrs by LC-MS/MS analysis. To be noted: in vivo. More on the design: dose 1 mg/kg, time infinity, route oral. It is filed as ADME, organism-based. Put shortly:
(§3)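 Male Crl:CD(SD) rats, 8 weeks old, food deprived (n=4); iv 0.3 mg/kg or po 1 mg/kg in DMF/propylene glycol/water for injection (1/1/8) containing 1 M NaOH (2 equivalents). Plasma sampled to 24 h, assayed by validated LC-MS/MS. Parameters from each animal by noncompartmental analysis, reported as means.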

Data set [6] can be described thus: Half life in Crl:CD(SD) rat at 0.3 mg/kg, iv measured up to 24 hrs by LC-MS/MS analysis. It counts as ADME, organism-based. To be noted: in vivo. Put shortly: as §3
The nature of data set [7]: Volume of distribution at steady state in Crl:CD(SD) rat at 0.3 mg/kg, iv measured up to 24 hrs by LC-MS/MS analysis. To be noted: in vivo, read-out: Vdss. It counts as ADME, organism-based. Put shortly: as §3
Data set [8] in a line: Oral bioavailability in Crl:CD(SD) rat at 1 mg/kg measured up to 24 hrs by LC-MS/MS analysis. It counts as ADME, organism-based. To be noted: in vivo. Put shortly:
as §3

In data set [9] the target is Muscarinic acetylcholine receptor M3 (Rattus norvegicus) (UniProt P08483). Kind of data set: Positive allosteric modulation of muscarinic acetylcholine receptor M3 in Sprague-Dawley rat urinary bladder assessed as increase in 8 Hz electrical field stimulation-induced bladder contraction by measuring tension of isolated bladder contraction at 3 uM (reference value: 2.21 +/- 0.26 g). The method in brief:
as §2

Muscarinic acetylcholine receptor M3 (Rattus norvegicus), sequence (P08483 whole entry, looked up): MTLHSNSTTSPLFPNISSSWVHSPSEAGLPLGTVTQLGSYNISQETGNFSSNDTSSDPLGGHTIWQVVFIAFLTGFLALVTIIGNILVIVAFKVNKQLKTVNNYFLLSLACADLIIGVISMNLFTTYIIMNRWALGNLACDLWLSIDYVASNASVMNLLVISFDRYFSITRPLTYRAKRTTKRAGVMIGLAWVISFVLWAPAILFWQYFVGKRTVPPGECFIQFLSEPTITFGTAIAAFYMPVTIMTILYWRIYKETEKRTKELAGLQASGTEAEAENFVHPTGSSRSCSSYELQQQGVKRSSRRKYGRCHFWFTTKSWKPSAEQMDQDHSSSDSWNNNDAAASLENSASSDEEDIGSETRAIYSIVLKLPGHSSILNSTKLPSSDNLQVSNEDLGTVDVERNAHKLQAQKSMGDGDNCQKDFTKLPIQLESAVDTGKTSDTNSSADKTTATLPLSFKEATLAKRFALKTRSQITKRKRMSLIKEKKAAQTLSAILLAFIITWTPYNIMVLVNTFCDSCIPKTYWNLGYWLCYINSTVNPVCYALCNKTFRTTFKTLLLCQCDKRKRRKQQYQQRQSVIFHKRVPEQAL

As usually defined, the EC30 is the concentration at which the effect reaches the 30% level. Usually AUC(0-inf) stands for total exposure, with the tail of the curve extrapolated. A low value points to less exposure. Usually half-life stands for the time in which the quantity being followed falls by half. Read a low half-life as rapid decline. One may read the bioavailability as dose-corrected exposure relative to a reference, in per cent. For the compound `CC[C@@H]1CCCN1Cc1sc(NC(=O)c2cnc(N3CCC(C(=O)O)CC3)cn2)nc1-c1ccc(OC)c(C(F)(F)F)c1.Cl.Cl`, the fold change (FC) in data set [1] was determined as 2.1; in [2] it was 1.3. The EC30 in [3] was over 10 µM. In addition, the Activity entry was “Dose-dependent effect” in [4] and 2.79 g in [9]. In addition, the AUC(0-inf) in data set [5] is 209 ng·h/mL. Besides, the half-life in [6] is 2.43 h. For the same compound, the Vd in [7] was 1.59 L/kg. The compound also displayed a bioavailability in data set [8] of 19%.

The values are drawn from ChEMBL document CHEMBL4622869, “Discovery and structure-activity relationships study of positive allosteric modulators of the M3 muscarinic acetylcholine receptor” (Bioorg Med Chem, 2020).
